In ChEMBL document CHEMBL1833883, “Synthesis and antiangiogenic activity of new silybin galloyl esters” (J Med Chem, 2011):
Converted amounts (≈) assume the structure as drawn. The source made the active and inactive calls. The rule behind the calls is not given here.

What was measured:
HUVEC [1] = assay: Cytotoxicity against HUVEC assessed as cell viability after 16 hrs by MTT assay; type: cell-based; settings: Homo sapiens
Summary of the method: (§1)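 Confluent HUVECs on gelatin-coated wells treated with serial dilutions of compound in fresh EGM for 16 h (overnight, 16–20 h). MTT added in medium at 1 mg/mL, 3 h at 37 °C; formazan dissolved in 1% NH₃/DMSO and absorbance read at 540 nm. IC50 reported as mean ± SD of three independent experiments, each run in triplicate.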

HUVEC [2] = assay: Cytotoxicity against HUVEC by LDH release assay; type: cell-based; settings: human
Summary of the method: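 Confluent HUVECs on gelatin-coated wells exposed overnight (16–20 h) to serial dilutions of compound in fresh EGM. Culture medium then sampled to measure LDH leakage.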

HUVEC [3] = assay: Antiproliferative activity against HUVEC assessed as inhibition of cell growth after 3 days by MTT assay; type: functional, cell-based; settings: Homo sapiens, 72 h
Summary of the method: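 4 × 10³ HUVECs incubated with serial dilutions of compound for 3 days. MTT (5 mg/mL, 10 μL) added and incubated 3 h at 37 °C; formazan dissolved in 1% NH₃ in DMSO and read at 540 nm. IC50 reported as mean ± SD of three independent experiments, each run in triplicate.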

HUVEC [4] = assay: Antiangiogenic activity in HUVEC assessed as inhibition of tube formation at 20 uM after 6 hrs by Matrigel assay relative to control; type: functional; settings: Homo sapiens
Summary of the method: (§2)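 Roughly 1 × 10⁴ HUVECs plated in EGM on polymerized Matrigel (9 mg/mL), with or without compound; 2-methoxyestradiol 10 μM as positive control. Three images per well taken at 40× magnification. Tube formation scored in a field of about 100 cells as (sprouting×1 + connected×2 + polygons×3)/total cells, and expressed as % of untreated control; p < 0.05 versus control.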

HUVEC [5] = assay: Antiangiogenic activity in HUVEC assessed as inhibition of tube formation at 30 uM after 6 hrs by Matrigel assay relative to control; type: functional; settings: Homo sapiens; summary of the method: as §2
HUVEC [6] = assay: Antiangiogenic activity in HUVEC assessed as inhibition of cell migration after 16 to 20 hrs by wound healing migration assay; type: functional; settings: Homo sapiens
Summary of the method: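 HUVECs (passages 2–6, isolated from umbilical cord by collagenase digestion, grown in EGM) as confluent monolayers; one 1-mm cell-free line scratched per well, cells washed twice with PBS, then given fresh EGM with or without compound. Wound photographed at time zero and after overnight (16–20 h) incubation at 37 °C. Minimal inhibitory concentration taken from reoccupation of the wound space.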

HUVEC [7] = assay: Antiangiogenic activity in HUVEC assessed as inhibition of tube formation after 24 hrs by Matrigel assay; type: functional; settings: Homo sapiens
Summary of the method: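 Matrigel (9 mg/mL) polymerized at 37 °C for at least 30 min. About 1 × 10⁴ HUVECs seeded in EGM with or without compound; 2-methoxyestradiol 10 μM as positive control. After 24 h, the minimal inhibitory concentration was taken as the lowest concentration at which no tubular structures formed.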

HUVEC [8] = assay: Antiangiogenic activity in HUVEC assessed as inhibition of tube formation at 10 uM after 6 hrs by Matrigel assay relative to control; type: functional; settings: Homo sapiens; summary of the method: as §2
HUVEC [9] = assay: Antiangiogenic activity in HUVEC assessed as inhibition of tube formation after 6 hrs by Matrigel assay relative to control; type: functional, cell-based; settings: Homo sapiens; summary of the method: as §2
[10] = Cytotoxicity against HUVEC assessed as cell viability at concentration higher than IC50 after 16 hrs by MTT assay; type: cell-based; settings: human, HUVEC cells; read-out: Activity; summary of the method: as §1
[11] = Cytotoxicity against HUVEC assessed as cell viability at 100 uM after 16 hrs by MTT assay; type: cell-based; settings: human, HUVEC cells; read-out: Activity; summary of the method: as §1
HUVEC [12] = assay: Antiangiogenic activity in HUVEC assessed as inhibition of tube formation at 50 uM after 6 hrs by Matrigel assay; type: functional, cell-based; settings: Homo sapiens
HUVEC [13] = assay: Antiangiogenic activity in HUVEC assessed as inhibition of tube formation at 75 uM after 6 hrs by Matrigel assay; type: functional, cell-based; settings: Homo sapiens
HUVEC [14] = assay: Antiangiogenic activity in HUVEC assessed as inhibition of tube formation up to 75 uM after 6 hrs by Matrigel assay; type: functional, cell-based; settings: Homo sapiens; summary of the method: as §2
HUVEC [15] = assay: Antiangiogenic activity in HUVEC assessed as inhibition of tube formation at 10 uM after 6 hrs by Matrigel assay; type: functional, cell-based; settings: Homo sapiens; summary of the method: as §2

Row | Compound | IC50 (HUVEC [1]) [µM] | Activity (HUVEC [2]) | IC50 (HUVEC [3]) [µM] | inhibition at 20 µM (HUVEC [4]) [%] | inhibition at 30 µM (HUVEC [5]) [%] | MIC (HUVEC [6]) [µM] | MIC (HUVEC [7]) [µM] | inhibition at 10 µM (HUVEC [8]) [%] | inhibition (HUVEC [9]) | viability at 16 h [10] [%] | viability at 16 h, 100 µM [11] [%] | inhibition (HUVEC [12]) | inhibition (HUVEC [13]) | inhibition (HUVEC [14]) | inhibition (HUVEC [15])
1 | COc1cc([C@H]2Oc3cc([C@H]4Oc5cc(O)cc(O)c5C(=O)[C@@H]4O)ccc3O[C@@H]2CO)ccc1O [SILYBIN A] | 62.3 | Non-toxic | 8.83 |  |  |  |  |  |  |  |  |  |  |  | 
2 | COc1cc(C2Oc3cc([C@H]4Oc5cc(O)cc(O)c5C(=O)[C@@H]4O)ccc3OC2CO)ccc1OC(=O)c1cc(O)c(O)c(O)c1 (some centres undefined) | 35.4 | Non-toxic | 10.3 | 94.5 | 49.5 | 20 (≈ 12.7 µg/mL) | 60 (≈ 38.1 µg/mL) |  |  |  |  |  |  |  | 
3 | COc1cc([C@@H]2Oc3cc([C@H]4Oc5cc(O)cc(O)c5C(=O)[C@@H]4O)ccc3O[C@H]2CO)ccc1O [SILYBIN B] | 60.5 | Non-toxic | 6.49 |  |  |  |  |  |  |  |  |  |  |  | 
4 | COc1cc([C@@H]2Oc3cc([C@H]4Oc5cc(OC(=O)c6cc(O)c(O)c(O)c6)cc(O)c5C(=O)[C@@H]4O)ccc3O[C@H]2CO)ccc1O | 7.85 | Non-toxic | 4.29 |  |  | 10 (≈ 6.35 µg/mL) |  | 79.9 | Dose-dependent effect | 50 | 40 | Active |  |  | 
5 | COc1cc(C2Oc3cc([C@H]4Oc5cc(O)cc(O)c5C(=O)[C@@H]4O)ccc3OC2CO)ccc1O (mixture of isomers) [SILIBININ] | 72.6 | Non-toxic | 9.99 |  |  | 50 | 75 |  |  |  |  |  | Active |  | 
6 | COc1cc(C2Oc3cc([C@H]4Oc5cc(O)cc(O)c5C(=O)[C@@H]4OC(=O)c4cc(O)c(O)c(O)c4)ccc3OC2CO)ccc1O (some centres undefined) | 65 | Non-toxic | 12.3 |  |  | 50 (≈ 31.7 µg/mL) | 75 (≈ 47.6 µg/mL) |  |  |  |  |  |  | inactive | 
7 | COc1cc2c(cc1O)CC[C@@H]1[C@@H]2CC[C@]2(C)[C@@H](O)CC[C@@H]12 |  |  |  |  |  |  |  |  |  |  |  |  |  |  | Active
8 | COc1cc([C@H]2Oc3cc([C@H]4Oc5cc(OC(=O)c6cc(O)c(O)c(O)c6)cc(O)c5C(=O)[C@@H]4O)ccc3O[C@@H]2CO)ccc1O | 17.1 | Non-toxic | 6.06 |  |  | 10 (≈ 6.35 µg/mL) |  | 79.9 | Dose-dependent effect | 50 | 40 | Active |  |  | 
9 | COc1cc(C2Oc3cc([C@H]4Oc5cc(O)cc(O)c5C(=O)[C@@H]4O)ccc3OC2COC(=O)c2cc(O)c(O)c(O)c2)ccc1O (some centres undefined) | 55 | Non-toxic | 11.6 |  |  | 20 (≈ 12.7 µg/mL) | 75 (≈ 47.6 µg/mL) |  |  |  |  |  |  |  | 
10 | COc1cc(C2Oc3cc([C@H]4Oc5cc(OC(=O)c6cc(O)c(O)c(O)c6)cc(O)c5C(=O)[C@@H]4O)ccc3OC2CO)ccc1O (some centres undefined) | 9.21 | Non-toxic | 4.75 |  |  | 10 (≈ 6.35 µg/mL) | 25 (≈ 15.9 µg/mL) | 79.9 | Dose-dependent effect | 50 | 40 | Active |  |  | 
